Experimental data reported in ChEMBL document CHEMBL1144480, “Study on the substituents' effects of a series of synthetic chalcones against the yeast Candida albicans” (2007).
≈ marks a conversion by molar mass, not a printed value.

Assays:
Type in all cases: functional
[1] = tested on: Candida albicans; experiment: Antifungal activity against Candida albicans Berhaut 62I after 24 hrs
How it was run: (§1)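 Serial dilutions of each chalcone in meat-pepton broth in tubes; inoculum 10⁵ cells/ml; 37 °C, 24 h. MIC taken as the lowest dilution with no visible growth against inoculated drug-free broth. Tubes without visible growth streaked onto meat-pepton agar, 37 °C, 24 h, and checked for growth.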

[2] = tested on: Candida albicans; experiment: Growth inhibition of Candida albicans Berhaut 62I by agar cup method
How it was run: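 Each well received 100 µl of sample dissolved in 96% EtOH. Pre-diffusion at 4 °C for 2 h, then 37 °C for 48 h. Read-out was inhibitory zone diameter, with ≥15 mm initially counted as active. Pure solvent served as control.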

[3] = tested on: Candida albicans; experiment: Antifungal activity against Candida albicans Berhaut 62I in meat-pepton broth; settings: Candida albicans, Berhaut 62I; read-out: MIC; how it was run: as §1

SMILES | MIC [1] [µg/mL] | inhibition zone (IZ) [2] [mm] | MIC [3] [µg/mL]
COc1cc(/C=C/C(=O)c2ccc(Cl)cc2)ccc1O | 250 (≈ 866 µM) | 19 | 62.5 (≈ 216 µM)
CC(=O)Nc1ccc(/C=C/C(=O)c2ccc(Cl)cc2)cc1 | 500 (≈ 1670 µM) | 0 | 500 (≈ 1670 µM)
COc1cccc(/C=C/C(=O)c2cc(OC)c(OC)c(OC)c2)c1 |  |  | 62.5 (≈ 190 µM)
COc1cccc(/C=C/C(=O)c2ccc(Cl)cc2)c1O | 500 (≈ 1730 µM) | 0 | 500 (≈ 1730 µM)
COc1cccc(/C=C/C(=O)c2ccccc2)c1O | 62.5 (≈ 246 µM) | 12 | 62.5 (≈ 246 µM)
COc1cc(/C=C/C(=O)c2ccc(Cl)cc2)cc(OC)c1OC | 500 (≈ 1500 µM) | 0 | 62.5 (≈ 188 µM)
COc1cc(C(=O)/C=C/c2ccccc2)cc(OC)c1OC | 500 (≈ 1680 µM) | 0 | 500 (≈ 1680 µM)
COc1cc(C(=O)/C=C/c2ccc(Cl)cc2)cc(OC)c1OC | 500 (≈ 1500 µM) | 0 | 500 (≈ 1500 µM)
COc1ccc(/C=C/C(=O)c2ccccc2)cc1O | 500 (≈ 1970 µM) | 0 | 500 (≈ 1970 µM)
O=C(/C=C/c1ccc2c(c1)OCO2)c1ccccc1 |  |  | 62.5 (≈ 248 µM)
COc1cccc(/C=C/C(=O)c2ccc(Cl)cc2)c1 | 500 (≈ 1830 µM) | 15 | 62.5 (≈ 229 µM)
O=C(/C=C/c1ccccc1)c1ccc(Cl)cc1 | 500 (≈ 2060 µM) | 0 | 500 (≈ 2060 µM)
COc1cc(C(=O)/C=C/c2ccc(C#N)cc2)cc(OC)c1OC | 500 (≈ 1550 µM) | 0 | 500 (≈ 1550 µM)
O=C(/C=C/c1ccccc1)c1ccccc1 [CHALCONE] | 125 (≈ 600 µM) | 30 | 125 (≈ 600 µM)
O=C(/C=C/c1cccc(O)c1)c1ccc(Cl)cc1 | 125 (≈ 483 µM) | 20 | 125 (≈ 483 µM)
COc1ccc(/C=C/C(=O)c2ccc(Cl)cc2)cc1O | 500 (≈ 1730 µM) | 0 | 500 (≈ 1730 µM)
CN(C)c1ccc(/C=C/C(=O)c2ccc(Cl)cc2)cc1 | 500 (≈ 1750 µM) | 0 | 500 (≈ 1750 µM)
N#Cc1ccc(/C=C/C(=O)c2ccc(Cl)cc2)cc1 | 250 (≈ 934 µM) | 23 | 250 (≈ 934 µM)
O=C(/C=C/c1ccc([N+](=O)[O-])cc1)c1ccc(Cl)cc1 | 250 (≈ 869 µM) | 15 | 250 (≈ 869 µM)
O=C(/C=C/c1ccc(O)cc1)c1ccccc1 [4-HYDROXYCHALCONE] | 62.5 (≈ 279 µM) | 15 | 62.5 (≈ 279 µM)
Cc1ccc(/C=C/C(=O)c2ccccc2)cc1 | 500 (≈ 2250 µM) | 0 | 500 (≈ 2250 µM)
O=C(/C=C/c1ccc(Cl)cc1)c1ccccc1 [4-CHLORO CHALCONE] | 500 (≈ 2060 µM) | 0 | 500 (≈ 2060 µM)
CN(C)c1ccc(/C=C/C(=O)c2ccccc2)cc1 | 500 (≈ 1990 µM) | 0 | 500 (≈ 1990 µM)
